Data reported in ChEMBL document CHEMBL1156136, “Hypoxia-activated prodrugs: substituent effects on the properties of nitro seco-1,2,9,9a-tetrahydrocyclopropa[c]benz[e]indol-4-one (nitroCBI) prodrugs of DNA minor groove alkylating agents” (J Med Chem, 2009).

Key:
SK-OV-3 [1] = experiment: Cytotoxicity against human SKOV3 cells in oxic condition after 4 hrs by sulforhodamine B assay; format: functional, cell-based; conditions: SK-OV-3, 4 h
Summary of the method: (§1)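 Log-phase monolayers exposed to drug for 4 h under aerobic (20% O2) or anoxic (<20 ppm O2) conditions, then sulforhodamine B staining 5 days later. IC50 interpolated as concentration lowering cell density to 50% of same-plate controls. HCR = IC50(oxic)/IC50(hypoxic), mean of intraexperiment ratios. A549 P450R line is a stable transfectant with 9-fold higher cytochrome c reduction rate than parent.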

SK-OV-3 [2] = experiment: Cytotoxicity against human SKOV3 cells in hypoxic condition after 4 hrs by sulforhodamine B assay; format: functional, cell-based; conditions: SK-OV-3, 4 h; summary of the method: as §1
SK-OV-3 [3] = experiment: Hypoxic cytotoxicity ratio, IC50 for human SKOV3 cells in oxic condition to IC50 for human SKOV3 cells in hypoxic condition; format: functional; summary of the method: as §1
HT-29 [4] = experiment: Cytotoxicity against human HT-29 cells in oxic condition after 4 hrs by sulforhodamine B assay; format: functional, cell-based; conditions: HT-29, 4 h; summary of the method: as §1
HT-29 [5] = experiment: Cytotoxicity against human HT-29 cells in hypoxic condition after 4 hrs by sulforhodamine B assay; format: functional, cell-based; conditions: HT-29, 4 h; summary of the method: as §1
HT-29 [6] = experiment: Hypoxic cytotoxicity ratio, IC50 for human HT-29 cells in oxic condition to IC50 for human HT-29 cells in hypoxic condition; format: functional; summary of the method: as §1

Structure (SMILES)	IC50 (SK-OV-3 [1]) [nM]	IC50 (SK-OV-3 [2]) [nM]	Ratio IC50 (SK-OV-3 [3])	IC50 (HT-29 [4]) [nM]	IC50 (HT-29 [5]) [nM]	Ratio IC50 (HT-29 [6])
CC(=O)c1cccc2c3c(cc([N+](=O)[O-])c12)N(C(=O)c1cc2cc(OCCN(C)C)ccc2[nH]1)CC3CCl (configuration not stated)	640	52	12	200	35	5.2
CC(=O)c1ccc2c([N+](=O)[O-])cc3c(c2c1)C(CCl)CN3C(=O)c1cc2cc(OCCN(C)C)ccc2[nH]1 (configuration not stated)	200		1.3	150		1.1
COc1cc2cc(C(=O)N3CC(CCl)c4c3cc(N)c3cc(S(N)(=O)=O)ccc43)[nH]c2c(OC)c1OC (configuration not stated)	41000	33	1.3	86000	91	1.1
COc1cc2cc(C(=O)N3CC(CCl)c4c3cc([N+](=O)[O-])c3cc([N+](=O)[O-])ccc43)[nH]c2c(OC)c1OC (configuration not stated)	16000	240	70	14000	1300	12
COC(=O)c1ccc2c3c(cc(N)c2c1)N(C(=O)c1cc2cc(OCCN(C)C)ccc2[nH]1)CC3CCl (configuration not stated)	7700	8.3	0.91	8600	5.7	1.7
COc1cc2cc(C(=O)N3CC(CCl)c4c3cc([N+](=O)[O-])c3cc(C(C)=O)ccc43)[nH]c2c(OC)c1OC (configuration not stated)	5100	0.44	19	4100	0.93	5.2
COC(=O)c1ccc2c3c(cc([N+](=O)[O-])c2c1)N(C(=O)c1cc2cc(OCCN(C)C)ccc2[nH]1)CC3CCl (configuration not stated)	440		1.9	320		1.2
COc1cc2cc(C(=O)N3CC(CCl)c4c3cc([N+](=O)[O-])c3cc(S(C)(=O)=O)ccc43)[nH]c2c(OC)c1OC (configuration not stated)	17000	9.3	1.9	14000	7.2	2
CN(C)CCOc1ccc2[nH]c(C(=O)N3CC(CCl)c4c3cc([N+](=O)[O-])c3c(S(N)(=O)=O)cccc43)cc2c1 (configuration not stated)	3700	800	4.6	2700	1200	2.3
COc1cc2cc(C(=O)N3CC(CCl)c4c3cc(N)c3cc(C(N)=O)ccc43)[nH]c2c(OC)c1OC (configuration not stated)	34000	27	1.2	59000	28	2.3
COc1cc2cc(C(=O)N3CC(CCl)c4c3cc([N+](=O)[O-])c3cc(C(N)=O)ccc43)[nH]c2c(OC)c1OC (configuration not stated)	5800	1.6	6.1	7900	3.6	2.8
CC(=O)c1ccc2c3c(cc(N)c2c1)N(C(=O)c1cc2cc(OCCN(C)C)ccc2[nH]1)CC3CCl (configuration not stated)	11000	8.2	1.4	7600	5.6	1.5
CN(C)CCOc1ccc2[nH]c(C(=O)N3CC(CCl)c4c3cc([N+](=O)[O-])c3ccc(S(N)(=O)=O)cc43)cc2c1 (configuration not stated)	4900		21	9000		26
CN(C)CCOc1ccc2[nH]c(C(=O)N3CC(CCl)c4c3cc(N)c3ccc(S(C)(=O)=O)cc43)cc2c1 (configuration not stated)	18000	12	1.5	29000	16	1.9
CN(C)CCOc1ccc2[nH]c(C(=O)N3CC(CCl)c4c3cc(N)c3cc(C#N)ccc43)cc2c1 (configuration not stated)	13000	12	1.1	17000	8.6	2
COC(=O)c1ccc2c([N+](=O)[O-])cc3c(c2c1)C(CCl)CN3C(=O)c1cc2cc(OCCN(C)C)ccc2[nH]1 (configuration not stated)	520		2.4	550		1.6
COc1cc2cc(C(=O)N3CC(CCl)c4c3cc([N+](=O)[O-])c3ccc(S(C)(=O)=O)cc43)[nH]c2c(OC)c1OC (configuration not stated)	11000	3.9	4.2	14000	7.2	2.5
COc1cc2cc(C(=O)N3CC(CCl)c4c3cc([N+](=O)[O-])c3c(C(C)=O)cccc43)[nH]c2c(OC)c1OC (configuration not stated)	500	0.14	3.4	680	0.33	2
COC(=O)c1ccc2c3c(cc([N+](=O)[O-])c2c1)N(C(=O)c1cc2cc(OC)c(OC)c(OC)c2[nH]1)CC3CCl (configuration not stated)	1100	0.51	4	1900	0.81	3.2

Structure (SMILES)	IC50 (SK-OV-3 [1]) [nM]	IC50 (SK-OV-3 [2]) [nM]	Ratio IC50 (SK-OV-3 [3])	IC50 (HT-29 [4]) [nM]	IC50 (HT-29 [5]) [nM]	Ratio IC50 (HT-29 [6])
CN(C)CCOc1ccc2[nH]c(C(=O)N3CC(CCl)c4c3cc([N+](=O)[O-])c3c([N+](=O)[O-])cccc43)cc2c1 (configuration not stated)	4100	1.4	2.9	2800	1.3	2.2
CN(C)CCOc1ccc2[nH]c(C(=O)N3CC(CCl)c4c3cc([N+](=O)[O-])c3cc(C(N)=O)ccc43)cc2c1 (configuration not stated)	3900			4100		
COc1cc2cc(C(=O)N3CC(CCl)c4c3cc(N)c3cc(S(C)(=O)=O)ccc43)[nH]c2c(OC)c1OC (configuration not stated)	32000	25	1.2	32000	36	0.86
CN(C)CCOc1ccc2[nH]c(C(=O)N3CC(CCl)c4c3cc(N)c3cc(C(N)=O)ccc43)cc2c1 (configuration not stated)	13000	13	1	61000	48	1.4
CN(C)CCOc1ccc2[nH]c(C(=O)N3CC(CCl)c4c3cc(N)c3cc(S(N)(=O)=O)ccc43)cc2c1 (configuration not stated)	23000	16	1.4	35000	23	1.8
CN(C)CCOc1ccc2[nH]c(C(=O)N3CC(CCl)c4c3cc([N+](=O)[O-])c3ccc(S(C)(=O)=O)cc43)cc2c1 (configuration not stated)	1900		2.7	980		1.2
CN(C)CCOc1ccc2[nH]c(C(=O)N3CC(CCl)c4c3cc([N+](=O)[O-])c3cc(S(C)(=O)=O)ccc43)cc2c1 (configuration not stated)	1300	0.12	11	970	0.27	4
CN(C)CCOc1ccc2[nH]c(C(=O)N3CC(CCl)c4c3cc([N+](=O)[O-])c3c(C#N)cccc43)cc2c1 (configuration not stated)	170	0.1	1.7	120	0.1	1.1
CN(C)CCOc1ccc2[nH]c(C(=O)N3CC(CCl)c4c3cc([N+](=O)[O-])c3c(C(N)=O)cccc43)cc2c1 (configuration not stated)	50000	3.2	18	23000	1.5	43
COc1cc2cc(C(=O)N3CC(CCl)c4c3cc([N+](=O)[O-])c3cc(S(N)(=O)=O)ccc43)[nH]c2c(OC)c1OC (configuration not stated)	37000	3.7	10	43000	12	3.6
COc1cc2cc(C(=O)N3CC(CCl)c4c3cc([N+](=O)[O-])c3ccc(S(N)(=O)=O)cc43)[nH]c2c(OC)c1OC (configuration not stated)	12000	4.9	2.6	24000	14	1.9
CN(C)CCOc1ccc2[nH]c(C(=O)N3CC(CCl)c4c3cc([N+](=O)[O-])c3ccc(C(N)=O)cc43)cc2c1 (configuration not stated)	3400		34	2800		22
CN(C)CCOc1ccc2[nH]c(C(=O)N3CC(CCl)c4c3cc([N+](=O)[O-])c3cc(C#N)ccc43)cc2c1 (configuration not stated)	810	0.19		700	0.43	
COc1cc2cc(C(=O)N3CC(CCl)c4c3cc(N)c3ccc(S(C)(=O)=O)cc43)[nH]c2c(OC)c1OC (configuration not stated)	19000	14	1.4	25000	28	1
CN(C)CCOc1ccc2[nH]c(C(=O)N3CC(CCl)c4c3cc(N)c3cc(S(C)(=O)=O)ccc43)cc2c1 (configuration not stated)	14000	8.2	1.7	11000	7.3	1.6
CC(=O)c1ccc2c3c(cc([N+](=O)[O-])c2c1)N(C(=O)c1cc2cc(OCCN(C)C)ccc2[nH]1)CC3CCl (configuration not stated)	640		4	170		1.5
CN(C)CCOc1ccc2[nH]c(C(=O)N3CC(CCl)c4c3cc([N+](=O)[O-])c3ccccc43)cc2c1 (configuration not stated)	1400	0.87		470	0.48	
CN(C)CCOc1ccc2[nH]c(C(=O)N3CC(CCl)c4c3cc([N+](=O)[O-])c3cccc([N+](=O)[O-])c43)cc2c1 (configuration not stated)	1200		1.5	1400		1.3
COc1cc2cc(C(=O)N3CC(CCl)c4c3cc([N+](=O)[O-])c3c([N+](=O)[O-])cccc43)[nH]c2c(OC)c1OC (configuration not stated)	> 20000	> 20		> 20000	> 20	
